Results as given in article PMC6570502 (Chembiochem : a European journal of chemical biology, 2019).
Changes are numbered by the printed parent chain.

What was measured:
KDM4A N198G mutant = biological target: T1, KDM4A N198G mutant (Homo sapiens, UniProt O75164, N198G); test: MALDI demethylase assay, H3K9me3 substrate peptide, N198G mutant; format: biochemical
T1 sequence (O75164 1-1064 N198G): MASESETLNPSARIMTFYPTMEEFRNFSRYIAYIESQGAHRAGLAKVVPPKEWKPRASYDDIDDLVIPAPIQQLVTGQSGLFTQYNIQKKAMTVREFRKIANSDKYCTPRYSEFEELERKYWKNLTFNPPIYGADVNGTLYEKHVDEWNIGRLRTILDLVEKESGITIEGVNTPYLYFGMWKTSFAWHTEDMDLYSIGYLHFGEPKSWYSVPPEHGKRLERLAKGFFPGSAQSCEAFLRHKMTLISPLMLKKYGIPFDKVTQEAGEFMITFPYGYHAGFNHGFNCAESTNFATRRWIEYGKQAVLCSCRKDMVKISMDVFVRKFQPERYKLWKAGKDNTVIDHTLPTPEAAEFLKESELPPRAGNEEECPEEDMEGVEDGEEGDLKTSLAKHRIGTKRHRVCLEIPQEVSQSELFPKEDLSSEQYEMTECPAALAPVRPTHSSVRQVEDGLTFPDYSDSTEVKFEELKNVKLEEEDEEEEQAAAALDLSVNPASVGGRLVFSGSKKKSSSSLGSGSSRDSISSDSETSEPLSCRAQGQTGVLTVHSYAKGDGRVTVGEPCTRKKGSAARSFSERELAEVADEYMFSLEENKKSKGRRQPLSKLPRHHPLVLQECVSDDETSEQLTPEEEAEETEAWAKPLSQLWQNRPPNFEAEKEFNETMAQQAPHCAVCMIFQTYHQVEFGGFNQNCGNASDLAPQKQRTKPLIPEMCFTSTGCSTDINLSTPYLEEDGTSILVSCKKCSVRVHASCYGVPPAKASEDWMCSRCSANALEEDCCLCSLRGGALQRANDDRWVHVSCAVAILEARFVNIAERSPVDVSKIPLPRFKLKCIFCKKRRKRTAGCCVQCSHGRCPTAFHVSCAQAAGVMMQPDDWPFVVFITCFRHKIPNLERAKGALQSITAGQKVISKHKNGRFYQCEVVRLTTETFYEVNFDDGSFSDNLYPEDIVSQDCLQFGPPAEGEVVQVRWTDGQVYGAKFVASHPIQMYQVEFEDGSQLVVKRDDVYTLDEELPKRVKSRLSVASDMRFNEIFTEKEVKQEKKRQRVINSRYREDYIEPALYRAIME

KDM4A S288G mutant = biological target: T2, KDM4A S288G mutant (Homo sapiens, UniProt O75164, S288G); test: MALDI demethylase assay, H3K9me3 substrate peptide, S288G mutant; format: biochemical
T2 sequence (O75164 1-1064 S288G): T1 sequence (O75164 1-1064 N198G) with G198N, S288G
Summary of the method: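 KDM4A mutant demethylation of H3K9me3 peptide, read by MALDI-MS and expressed as % inhibition of demethylase activity, with wild type and the four active-site mutants run under the same conditions. The 2KG cofactor was cut from the 1 mM of the initial activity assay to 50 μM, about 3–4-fold above the enzymes' 2KG KM. KM came from an FDH/NAD+-coupled NADH fluorescence assay.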

[1] = scaffold test under the optimized assay conditions (50 μM 2KG), Figure S7
[2] = 100 μM compound, 50 μM 2KG, MALDI-MS

| SMILES | inhibition of demethylase activity (KDM4A N198G mutant; [1]) | inhibition of demethylase activity (KDM4A S288G mutant; [1]) | inhibition of demethylase activity (KDM4A N198G mutant; [2]) | inhibition of demethylase activity (KDM4A S288G mutant; [2]) |
| --- | --- | --- | --- | --- |
| O=C(O)c1ccc(O)c2ncccc12 [IOX1, 5-carboxy-8-hydroxyquinone] | inhibited | inhibited | – | – |
| O=C(O)CNC(=O)C(=O)O [compound 2, N-oxalylglycine] | inhibited | inhibited | significantly inhibited | significantly inhibited |
